Measured values from different studies.
SPHK1: Sphingosine kinase 1 (SPHK1, Homo sapiens, UniProt Q9NYA1)
OPRK1: Kappa-type opioid receptor (OPRK1, Homo sapiens, UniProt P41145)
EHMT1: Histone-lysine N-methyltransferase EHMT1 (EHMT1, Homo sapiens, UniProt Q9H9B1)
PIK3C2B: Phosphatidylinositol 4-phosphate 3-kinase C2 domain-containing subunit beta (PIK3C2B, Homo sapiens, UniProt O00750)
CNR1: Cannabinoid receptor 1 (CNR1, Homo sapiens, UniProt P21554)
PDE5A: cGMP-specific 3',5'-cyclic phosphodiesterase (PDE5A, Homo sapiens, UniProt O76074)
EDNRA: Endothelin-1 receptor (EDNRA, Homo sapiens, UniProt P25101)
ADORA2A: Adenosine receptor A2a (ADORA2A, Homo sapiens, UniProt P29274)
SCN9A: Sodium channel protein type 9 subunit alpha (SCN9A, Homo sapiens, UniProt Q15858)
PARP1: Poly [ADP-ribose] polymerase 1 (PARP1, Homo sapiens, UniProt P09874)

Compound | target | assay | setting | inhibition
N=C(N)N1CCC[C@H]1c1nc(-c2ccc(CCC3CCCC3)c(C(F)(F)F)c2)no1 | SPHK1 | enzyme activity, inhibitor, radiometric | 1 µM | 0%
N#Cc1cc(Cn2c(N3CCCC3)nc3ccccc32)ccc1F | OPRK1 | ligand displacement | 10 µM | -11.7%
[H]/N=C(/N)N1CCC[C@H]1c1nc(-c2ccc(OCCC=CCCCC)c(C(F)(F)F)c2)no1 | SPHK1 | enzyme activity, inhibitor, radiometric | 1 µM | 4%
CCN(c1cc(C#CCN2CCOCC2)cc(C(=O)NCc2c(C)cc(C)[nH]c2=O)c1C)[C@H]1CC[C@H](N(C)CCOC)CC1 | EHMT1 | enzyme activity, inhibitor | 1 µM | 9%
O=C(Nc1ccc(S(=O)(=O)N2CCC(Cl)CC2)cc1)c1ccc([N+](=O)[O-])o1 | OPRK1 | cell-free assay | 10 µM | 7%
O=c1c(-c2cc(O)c(O)c(O)c2)coc2cc(O)c(O)c(O)c12 | EHMT1 | cell-free assay | 10 µM | 0%
CS(=O)(=O)Nc1cccc(-c2csc(NC(=O)CSc3nc4nccnc4c(=O)n3CCc3ccccc3)n2)c1 | PIK3C2B | enzyme activity, inhibitor | 10 µM | 19%
Ic1cccc2cnccc12 | CNR1 | ligand displacement, radioligand | 10 µM | 3%
CCCCC=CCOc1ccc(-c2noc([C@@H]3CCCN3C(=N)N)n2)cc1C(F)(F)F | SPHK1 | enzyme activity, inhibitor, radiometric | 1 µM | 18%
COc1ccc([C@@H]2c3[nH]c4ccccc4c3C[C@@H]3C(=O)N(C(C)(C)C)C(=O)N23)cc1OC | PDE5A | enzyme activity, inhibitor, FP | 50 µM | 54%
CN(C)c1ccc(C(=C2C=CC(=[N+](C)C)C=C2)c2ccc(N(C)C)cc2)cc1 | EHMT1 | cell-free assay | 10 µM | 62%
CCCc1ccc(CCc2ccc(-c3noc([C@@H]4CCCN4C(=N)N)n3)cc2C(F)(F)F)cc1 | SPHK1 | enzyme activity, inhibitor, radiometric | 1 µM | 6%
O=c1c(O)cccc2cc(O)c(O)c(O)c12 | EHMT1 | cell-free assay | 10 µM | 3%
COc1ccc(F)cc1C(=O)NCc1ccc(-c2nn([C@@H](C)C(F)(F)F)c(N)c2C(N)=O)cc1 | Mitogen-activated protein kinase kinase kinase 3 (MAP3K3, Homo sapiens, UniProt Q99759) | target engagement in cells, inhibitor, chemoproteomics | 0.1 µM | 26.3%
CCN1C(=O)[C@H]2Cc3c([nH]c4ccccc34)[C@@H](c3cccnc3)N2C1=O | PDE5A | enzyme activity, inhibitor, FP | 50 µM | 102%
[H]/N=C(\N)N1CCC[C@H]1c1nc(-c2ccc(OCC=Cc3cccc(Br)c3)c(C(F)(F)F)c2)no1 | SPHK1 | enzyme activity, inhibitor, radiometric | 1 µM | 12%
COC(=O)[C@@H]1Cc2c([nH]c3ccccc23)[C@@H](c2ccc(OC)c(OC)c2)N1C(=O)CCl | PDE5A | enzyme activity, inhibitor, FP | 50 µM | 22%
CCN(Cc1ccccc1C(F)(F)F)C(=O)C1CCN(S(=O)(=O)c2ccc3[nH]ncc3c2)CC1 | EDNRA | ligand displacement, radioligand | 10 µM | 1%
O=C(O)CCCCCCCCCCCC[C@@H]1C=CCC1 | EHMT1 | cell-free assay | 10 µM | -11%
O=C1N=C(N2CCCCN2)S/C1=C\c1ccc(F)cc1O | Thromboxane A2 receptor (TBXA2R, Homo sapiens, UniProt P21731) | ligand displacement, radioligand | 10 µM | 11%
Oc1cccc(Nc2nc(-c3ccc(F)cc3F)cs2)c1 | EDNRA | cell-free assay | 10 µM | -11.2%
CN(C)c1ccc2nc3ccc(=[N+](C)C)cc-3sc2c1 | EHMT1 | cell-free assay | 10 µM | 30%
C=CCN1C(=O)[C@H]2Cc3c([nH]c4ccccc34)[C@@H](c3ccc(Br)s3)N2C1=O | PDE5A | enzyme activity, inhibitor, FP | 10 µM | 96%
CC(C)(C)N1C(=O)[C@H]2Cc3c([nH]c4ccccc34)[C@@H](c3cccnc3)N2C1=O | PDE5A | enzyme activity, inhibitor, FP | 50 µM | 90%

Compound | target | assay | setting | inhibition
COc1ccc(-c2nc3cc(CN4CCCCC4)ccc3o2)cc1OC | ADORA2A | ligand displacement, radioligand | 10 µM, cell membranes | 18%
CN1CCN(CCCOc2ccc(=O)n(-c3ccc(Cl)c(Cl)c3)n2)CC1 | SCN9A | ligand displacement | 1 µM | 20.5%
O=C(CSc1nc2nccnc2c(=O)n1CCc1ccccc1)Nc1nccs1 | PIK3C2B | enzyme activity, inhibitor | 10 µM | 68%
O=C(c1ccc(F)cc1)N(Cc1ccccc1)C1CCCCC1 | CNR1 | cell-free assay | 10 µM | 18%
N=C(N)N1CCC[C@H]1c1nc(-c2ccc(CCC3CC3)c(C(F)(F)F)c2)no1 | SPHK1 | enzyme activity, inhibitor, radiometric | 1 µM | 14%
O=c1c(O)cccc2c([C@H]3Oc4cc(O)cc(O)c4C[C@H]3O)cc(O)c(O)c12 | EHMT1 | cell-free assay | 10 µM | 5%
Cn1cncc1C1=CN(c2ncnc3[nH]cnc23)CCS1 | Interleukin-1 receptor-associated kinase-like 2 (IRAK2, Homo sapiens, UniProt O43187) | enzyme activity, inhibitor, radiometric | 50 nM | 30.7%
COC(=O)[C@@H]1Cc2c([nH]c3ccccc23)[C@H](c2ccc(OC)c(OC)c2)N1 | PDE5A | enzyme activity, inhibitor, FP | 50 µM | 8%
O=C(c1ccc(Cl)cc1)N(Cc1ccccc1)C1CCCCC1 | CNR1 | cell-free assay | 10 µM | 11.1%
CCN1C(=O)[C@@H]2Cc3c([nH]c4ccccc34)[C@@H](c3ccc(OC)c(OC)c3)N2C1=O | PDE5A | enzyme activity, inhibitor, FP | 50 µM | 75%
CCN(CC)c1ccc(C2Nc3ccc(C(=O)c4ccccc4)cc3NC3=C2C(=O)CC(C)(C)C3)cc1 (centres unmarked) | OPRK1 | ligand displacement, radioligand | 10 µM | 10%
O=C1NCCCc2ccc(F)cc21 | PARP1 | enzyme activity, inhibitor | 10 µM | 15%
CCCCCC=CCOc1ccc(-c2noc([C@@H]3CCCN3C(=N)N)n2)cc1C(F)(F)F (mixture of isomers) | SPHK1 | enzyme activity, inhibitor, radiometric | 1 µM | 54%
c1ccc(N2CCN(CCCc3ccc4oc(-c5ccco5)nc4c3)CC2)cc1 | ADORA2A | ligand displacement, radioligand | 10 µM, cell membranes | 28%
O=C(NCCNC(=O)c1n[nH]c(=O)c2ccccc12)c1cccc(CN2C(=O)CNC2=O)c1 | PARP1 | enzyme activity, inhibitor | 0.5 µM | ~50%
COc1cc(NC(C)=O)c(Cl)cc1C(=O)Nc1nccs1 | 5-hydroxytryptamine receptor 2A (HTR2A, Homo sapiens, UniProt P28223) | ligand displacement, radioligand | 10 µM | 8.7%
COc1cccc2nc(-c3ccc(C(=O)N4CCN(C(=O)C5CC5)CC4)cc3F)[nH]c(=O)c12 | PARP1 | enzyme activity, inhibitor, ELISA | 10 µM | 56%
COC(=O)[C@@H]1Cc2c([nH]c3ccccc23)[C@H](c2cccnc2)N1 | PDE5A | enzyme activity, inhibitor, FP | 50 µM | 72%
Oc1ccc(N2CCN(Cc3ccc4oc(-c5ccco5)nc4c3)CC2)cc1 | ADORA2A | ligand displacement, radioligand | 10 µM, cell membranes | 11%
CCCNc1nc2ccccc2n1Cc1ccc(Cl)cc1 | OPRK1 | ligand displacement | 10 µM | 11.1%
CN(C)C1CCN(CC#Cc2nn(C3CCCC3)c3nc(NCc4ccccc4)ncc23)C1 (centres unmarked) | Aurora kinase B (AURKB, Homo sapiens, UniProt Q96GD4) | enzyme activity, inhibitor, FRET | 10 µM | 51%
COc1ccc(-c2nc3cc(CCCN4CCN(c5ccccc5)CC4)ccc3o2)cc1OC | ADORA2A | ligand displacement, radioligand | 10 µM, cell membranes | 11%
COc1ccc(-n2nc(OCCCN3CCCCC3)ccc2=O)cc1 | SCN9A | ligand displacement | 1 µM | 32.1%
